Values joined by “and” are separate entries in the source; they are usually repeats but may differ in a detail not shown here. Equal values may be shown once.
Key:
[1] = organism: Mus musculus; assay: Radio activity accumulation in plasma (Excreatable reactivity) on 14 days; assay type: functional
Method in brief: (§1)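 Male CD-1 mice (~35 g, n=10 per group) given apomorphine 30 mg/kg fortified with [3H]-apomorphine (0.153 mCi/kg) ip, either once or daily for 14 days. Sampled 24 h after the last dose: plasma from infraorbital sinus (extractable and nonextractable radioactivity) and brain regions (striatum, cerebellum, forebrain without striatum). Radioactivity expressed as µg apomorphine equivalent per mL or per g […].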

[2] = organism: Mus musculus; assay: Radio activity accumulation in plasma (Excreatable reactivity) on day 1; assay type: functional; method in brief: as §1
[3] = organism: Homo sapiens; assay: Percentage binding to human plasma proteins was determined by measuring HPLC peak with radiochemical detection at 1.0 micro g/ml concentration in plasma; assay type: cell-free
Method in brief: (§2)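 Fresh plasma from fasted healthy human volunteers was spiked with 1-HCl plus [³H]-1 tracer. It was incubated 10 min at 37 °C and ultrafiltered through YMT membranes (1000g, 5 min, 37 °C). Ultrafiltrate was acidified with pH 3.0 acetate buffer containing carrier 1-HCl, argon-flushed and frozen at -15 °C. Phenyl-column HPLC was read by peak-eluate collection LSC, UV peak area, or radiochemical detection. % bound was calculated from total vs ultrafiltrate using a plasma water fraction of 0.93.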

[4] = organism: Sus scrofa; assay: Percentage binding to swine plasma proteins at 0.10 ug/mL concentration of the compound; assay type: cell-free
Method in brief: (§3)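 Plasma came from male Sprague-Dawley rats (~450 g, ether, vena cava blood, lithium heparin) or from six mature female swine (jugular catheter, heparinized). It was spiked with 1-HCl (10 ng–50 µg/mL) containing 0.5 mCi/mL [³H]-1. Samples were ultrafiltered as for human plasma, and the ultrafiltrate was analysed by HPLC peak-collection LSC. N = 4.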

[5] = organism: Sus scrofa; assay: Percentage binding to swine plasma proteins at 1.00 ug/mL concentration of the compound; assay type: cell-free; method in brief: as §3
[6] = organism: Sus scrofa; assay: Percentage binding to swine plasma proteins at 10.0 ug/mL concentration of the compound; assay type: cell-free; method in brief: as §3
[7] = organism: Sus scrofa; assay: Percentage binding to swine plasma proteins at 20.0 ug/mL concentration of the compound; assay type: cell-free; method in brief: as §3
[8] = organism: Homo sapiens; assay: Percentage binding to human plasma proteins was determined by collecting HPLC eluate at 0.01 micro g/ml concentration of compound 1 in plasma; assay type: cell-free; method in brief: as §2
[9] = organism: Homo sapiens; assay: Percentage binding to human plasma proteins was determined by collecting HPLC eluate at 0.10 micro g/ml concentration of compound 1 in plasma; assay type: cell-free; method in brief: as §2
[10] = organism: Homo sapiens; assay: Percentage binding to human plasma proteins was determined by collecting HPLC eluate at 10.0 micro g/ml concentration of compound 1 in plasma; assay type: cell-free; method in brief: as §2
[11] = organism: Homo sapiens; assay: Percentage binding to human plasma proteins was determined by measuring HPLC peak at 0.10 micro g/ml concentration of compound 1 in plasma; assay type: cell-free; method in brief: as §2
[12] = organism: Homo sapiens; assay: Percentage binding to human plasma proteins was determined by measuring HPLC peak at 1.00 micro g/ml concentration in plasma; assay type: cell-free; method in brief: as §2
[13] = organism: Homo sapiens; assay: Percentage binding to human plasma proteins was determined by measuring HPLC peak at 50.0 micro g/ml concentration in plasma; assay type: cell-free; method in brief: as §2
[14] = organism: Sus scrofa; assay: Percentage binding to swine plasma proteins at 5.0 ug/mL concentration of the compound; assay type: cell-free; method in brief: as §3
[15] = organism: Sus scrofa; assay: Percentage binding to swine plasma proteins at 50 ug/mL concentration of the compound; assay type: cell-free; method in brief: as §3
[16] = organism: Sus scrofa; assay: Percentage binding to swine plasma proteins a t0.01 ug/mL concentration of the compound; assay type: cell-free; method in brief: as §3
[17] = organism: Sus scrofa; assay: Percentage binding to swine plasma proteins at 100 ug/mL concentration of the compound; assay type: cell-free
[18] = organism: Rattus norvegicus; assay: Percentage binding to rat plasma proteins at 0.01 ug/mL concentration of the compound; assay type: cell-free; method in brief: as §3
[19] = organism: Rattus norvegicus; assay: Percentage binding to rat plasma proteins at 0.10 ug/mL concentration of the compound; assay type: cell-free; method in brief: as §3
[20] = organism: Rattus norvegicus; assay: Percentage binding to rat plasma proteins at 10.0 ug/mL concentration of the compound; assay type: cell-free; method in brief: as §3
[21] = organism: Rattus norvegicus; assay: Percentage binding to rat plasma proteins at 1 ug/mL concentration of the compound; assay type: cell-free; method in brief: as §3
[22] = organism: Rattus norvegicus; assay: Percentage binding to rat plasma proteins at 50.0 ug/mL concentration of the compound; assay type: cell-free; method in brief: as §3
[23] = molecular target: T1, Albumin (Bos taurus, UniProt P02769); assay: Covalent binding of compound to serum albumin after 1 hr when the level of [8,9-3H2]-1is 2.0 dpm *10e6; conditions: cattle
T1 sequence (P02769 whole entry): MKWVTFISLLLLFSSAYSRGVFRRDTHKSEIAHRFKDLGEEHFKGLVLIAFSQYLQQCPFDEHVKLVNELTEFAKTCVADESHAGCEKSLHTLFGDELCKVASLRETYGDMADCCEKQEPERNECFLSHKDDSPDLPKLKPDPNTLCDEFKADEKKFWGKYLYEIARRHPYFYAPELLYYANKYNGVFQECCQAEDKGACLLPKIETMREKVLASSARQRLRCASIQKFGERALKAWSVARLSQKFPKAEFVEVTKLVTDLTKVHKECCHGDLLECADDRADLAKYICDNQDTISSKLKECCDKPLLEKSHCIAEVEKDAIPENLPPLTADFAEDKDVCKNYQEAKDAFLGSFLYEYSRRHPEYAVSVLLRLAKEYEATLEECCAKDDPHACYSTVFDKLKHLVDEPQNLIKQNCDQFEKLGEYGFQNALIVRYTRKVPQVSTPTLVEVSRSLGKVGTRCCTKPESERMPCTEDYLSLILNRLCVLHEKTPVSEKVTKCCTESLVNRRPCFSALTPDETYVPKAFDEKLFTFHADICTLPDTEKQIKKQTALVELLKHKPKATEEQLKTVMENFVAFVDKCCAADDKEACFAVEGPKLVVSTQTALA
Method in brief: (§4)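 BSA (32 mg) with 2 mg apomorphine HCl hemihydrate plus tritiated [8,9-3H2]apomorphine at the level stated, in pH 7.4 phosphate buffer, 2.1 mL total, incubated 1 h. Incubates were extracted twice with ethyl acetate. Protein-bound radioactivity was measured by LSC after one of three workups: perchloric acid precipitation with repeated trifluoroacetic acid-ethanol washes; Sephadex G-25 gel filtration in 1% sodium lauryl sulfate buffer; or 4-day dialysis.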

[24] = molecular target: T1, Albumin; assay: Covalent binding of compound to serum albumin after 1 hr when the level of [8,9-3H2]-1is 2.0 dpm *10e6 expressed as mol of drug/mol of serum albumin; conditions: cattle; method in brief: as §4
[25] = molecular target: T1, Albumin; assay: Covalent binding of compound to serum albumin after 1 hr when the level of [8,9-3H2]-1is 2.2 dpm *10e6; conditions: cattle; method in brief: as §4
[26] = molecular target: T1, Albumin; assay: Covalent binding of compound to serum albumin after 1 hr when the level of [8,9-3H2]-1is 2.3 dpm *10e6; conditions: cattle; method in brief: as §4
[27] = molecular target: T1, Albumin; assay: Covalent binding of compound to serum albumin after 1 hr when the level of [8,9-3H2]-1is 2.3 dpm *10e6 expressed as mol of drug/mol of BSA; conditions: cattle; method in brief: as §4
[28] = molecular target: T1, Albumin; assay: (§5) Covalent binding of compound to serum albumin after 1 hr when the level of [8,9-3H2]-1is 2.6 dpm *10e6; conditions: cattle; method in brief: as §4
[29] = molecular target: T1, Albumin; assay: Covalent binding of compound to serum albumin after 1 hr when the level of [8,9-3H2]-1is 2.6 dpm *10e6 expressed as mol of drug/mol of serum albumin; conditions: cattle; method in brief: as §4
[30] = molecular target: T1, Albumin; assay: as §5; conditions: cattle; method in brief: as §4; remark: listed apart in the source
[31] = molecular target: T1, Albumin; assay: Covalent binding of compound to serum albumin after 1 hr when the level of [8,9-3H2]-1is 2.7 dpm *10e6; conditions: cattle; method in brief: as §4
[32] = molecular target: T1, Albumin; assay: Covalent binding of compound to serum albumin after 1 hr when the level of [8,9-3H2]-1is 2.7 dpm *10e6 expressed as mol of drug/mol of serum albumin; conditions: cattle; method in brief: as §4
[33] = organism: Mus musculus; assay: Percentage of covalently bound total in forebrain without striatum of mouse; assay type: functional
Method in brief: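 Male CD-1 mice (~35 g, n=10) given apomorphine 30 mg/kg with [3H]-apomorphine (0.153 mCi/kg) ip daily for 14 days, killed 24 h after the last dose. Plasma from infraorbital sinus; brain split into striatum, cerebellum, forebrain without striatum. Protein-bound radioactivity expressed as µg/g protein (albumin equivalent; plasma µg/mL) and as % of total tissue radioactivity.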

[34] = organism: Mus musculus; assay: Ratio of accumulation of radioactivity from 14 to 1 day in extractable reactivity in plasma; assay type: functional
Method in brief: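 Male CD-1 mice (~35 g, 10 per group) received 1 at 30 mg/kg ip with [³H]-1 (0.153 mCi/kg), once or daily for 14 days, with free access to food and water. At 24 h after the last dose, plasma (infraorbital sinus), brain regions, kidney, liver and GI tract were taken for radioactivity counting. The accumulation ratio is radioactivity after 14 doses divided by radioactivity after 1 dose.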

[35] = molecular target: T1, Albumin; assay: Covalent binding of compound to serum albumin after 1 hr when the level of [8,9-3H2]-1is 2.2 dpm *10e6 expressed as mol of drug/mol of serum albumin; conditions: cattle; method in brief: as §4

CN1CCc2cccc3c2[C@H]1Cc1ccc(O)c(O)c1-3 [APOMORPHINE]
Accumulation [1]: 1.42 µg/mL
Accumulation [2]: 0.561 µg/mL
Binding [3]: 94.9%
Binding [4]: 93%
Binding [5]: 93.5%
Binding [6]: 86.8%
Binding [7]: 86.2%
Binding [8]: 96.8%
Binding [9]: 97.8%
Binding [10]: 95.3% and 96.9%
Binding [11]: 96.6%
Binding [12]: 96.6%
Binding [13]: 94.9%
Binding [14]: 90.4%
Binding [15]: 87%
Binding [16]: 94.8%
Binding [17]: 85.7%
Binding [18]: 91.3%
Binding [19]: 90.4%
Binding [20]: 90.7%
Binding [21]: 90.4%
Binding [22]: 89.1%
Binding [23]: 4848 dpm mg-1
Binding [24]: 3 M of drug (M of BSA)-1
Binding [25]: 3850 dpm mg-1
Binding [26]: 6215 dpm mg-1
Binding [27]: 3.4 M of drug (M of BSA)-1
Binding [28]: 8238 dpm mg-1 and 9938 dpm mg-1
Binding [29]: 4 M of drug (M of BSA)-1 and 4.8 M of drug (M of BSA)-1 and 4.4 M of drug (M of BSA)-1
Binding [30]: 9063 dpm mg-1
Binding [31]: 8465 dpm mg-1 and 12693 dpm mg-1
Binding [32]: 4 M of drug (M of BSA)-1 and 5.9 M of drug (M of BSA)-1
Binding [33]: 1.62%
Ratio [34]: 2.6
Binding [35]: 2.1 M of drug (M of BSA)-1

Source: ChEMBL document CHEMBL1122996, “Interactions of apomorphine with serum and tissue proteins” (J Med Chem, 1985)
